In PMC9095748 (The Journal of Biological Chemistry, 2022):
≈ marks a conversion by molar mass, not a printed value. Where “and” joins values, the source holds several entries; their conditions need not be identical. Equal entries are not always repeated. One block for each molecule: values may come before it.

Legend:
[1] = molecular target: T1, hGLP1R (Homo sapiens, UniProt P43220); experiment: cAMP Glo assay in hGLP1R-transfected 293A cells; format: cell-based
Outline: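 293A cells transiently lipofected with hGLP1R at 70% confluency. Seeded 4 h later at 5×10^4 cells/well and left overnight. Treated 4 h with DMSO or test compound at 0.5, 10, 20, 100, 200, 300, 500, 1000 and 2000 nM. Cells lysed and cAMP read by cAMP-Glo luminescence. EC50 from curve fitting; n = 3/group.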

[2] = test system: INS-1 cells; experiment: Insulin secretion assay in INS-1 cells; format: cell-based, rat; conditions: high glucose 16.7 mM, 1.5 h
Outline: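 INS-1 cells seeded, then held 16 h in 5 mM glucose medium and 1.5 h in 2.5 mM glucose. Treated 1.5 h with test compound or DMSO vehicle at 16.7 mM glucose. Supernatant insulin measured by rat insulin ELISA and normalized to total protein. n = 3/group.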

[3] = test system: CREB phosphorylation at Ser133; experiment: CREB phosphorylation, Western blot in HepG2 cells; format: cell-based, human; conditions: PK2 50 μM, 1 hr, serum-starved HepG2 cells, vs DMSO
[4] = Tissue distribution after oral administration in mice; format: in vivo, BALB/c mice; conditions: 2 h after oral administration
Outline: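 Male BALB/c mice dosed orally at 25 mg/kg. Organs (pancreas, heart, brain, lung, spleen, kidney, liver) collected 2 h after dosing and homogenized. Extracted with acetonitrile:methanol (1:1) and run on reverse-phase C18 HPLC with 0.1% TFA water/acetonitrile (40:60) and fluorescence detection (ex 350 nm, em 497 nm). Quantified against a standard curve.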

[5] = Safety observation in BALB/c mice over 30 days of treatment; format: in vivo; conditions: 25 mg/kg
[6] = test system: PKA; experiment: PKA activity ELISA in hGLP1R transfected 293A cells; format: cell-based, human; conditions: PK2 50 μM, 45 min, vs DMSO
Outline: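 293A cells lipofected with hGLP1R-spark-GFP. After 48 h, seeded at 1.0×10^4 cells/well. Next day treated with test compound (50 μM) or DMSO for 45 min in serum-free medium. PKA activity read by an ELISA on immobilized PKA substrate, per the kit protocol.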

[7] = test system: STZ-induced diabetic mouse model; experiment: STZ-induced diabetic mouse model; format: in vivo, BALB/c mice
Outline: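 Male BALB/c mice, 6-7 weeks old, acclimated 1 week, on chow. STZ 65 mg/kg in citrate buffer pH 4.0 given IP for 5 days after overnight fast. Test compound 25 mg/kg oral in CMC for 18 days, starting 3 days before or 1 day after STZ. Controls received 0.25% CMC with or without STZ. Tail-vein glucose taken on alternate days, body weight on random days. Pancreas sections stained for insulin/Ki67 and insulin/TUNEL; n ≥ 5/group.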

[8] = Solubility in DMSO; format: physicochemical
[9] = molecular target: T1, hGLP1R; experiment: GLP1R internalization in hGLP1R-GFP transfected HepG2 cells; format: cell-based; conditions: for GLP1R internalization: 50 μM, 1 h, hGLP1R-GFP transfected HepG2 cells
Outline: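 HepG2 cells lipofected with hGLP1R-spark-GFP, then treated 1 h with test compound (50 µM), Ex-4 (20 nM, positive control) or DMSO. For antagonism, Ex-9 (300 nM) added 15 min before. Washed in PBS and formalin-fixed. Surface labelled with sulfo-NHS-biotin (1 mg/ml, 30 min, 4 °C), washed in 100 mM glycine, PFA-fixed, blocked in 1% BSA and stained with Texas-Red-avidin (5 µg/ml, 30 min). Internalization read by confocal microscopy.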

[10] = Pharmacokinetics after single oral dose in BALB/c mice; format: in vivo
Outline: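 Male BALB/c mice (5-6 weeks, 25 ± 2 g) given a single oral dose of 25 mg/kg and killed at 5 min to 24 h. Plasma extracted with acetonitrile:methanol (1:1) and run on reverse-phase C18 HPLC at 28 °C. Mobile phase 0.1% TFA water/acetonitrile (40:60) at 1 ml/min, fluorescence detection (ex 350 nm, em 497 nm). Quantified from peak-area standard curve; PK parameters by standard methods.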

[11] = test system: TXNIP; experiment: TXNIP protein expression, Western blot in INS-1 cells; format: cell-based, rat; conditions: PK2 30 min
Outline: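 INS-1 cells treated with test compound or DMSO vehicle for 30 min. Lysed in RIPA buffer with protease and phosphatase inhibitors, protein measured by BCA, and reduced at 95 °C for 5 min. Run on 4-10% SDS-PAGE and blotted to PVDF. Blocked in 5% BSA or milk, then probed with anti-TXNIP and HRP-conjugated secondary in TBST with 5% BSA.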

[12] = test system: TXNIP promoter; experiment: TXNIP promoter-luciferase activity assay in INS-1 cells; format: cell-based, rat; conditions: PK2 50 μM, 45 min, INS-1 cells transfected with TXNIP promoter-luciferase construct
[13] = BALB/c mice, oral, single dose 25 mg/kg, plasma
[14] = male, BALB/c, mouse, plasma, po, 25 mg/kg

T1 sequence (P43220 24-463): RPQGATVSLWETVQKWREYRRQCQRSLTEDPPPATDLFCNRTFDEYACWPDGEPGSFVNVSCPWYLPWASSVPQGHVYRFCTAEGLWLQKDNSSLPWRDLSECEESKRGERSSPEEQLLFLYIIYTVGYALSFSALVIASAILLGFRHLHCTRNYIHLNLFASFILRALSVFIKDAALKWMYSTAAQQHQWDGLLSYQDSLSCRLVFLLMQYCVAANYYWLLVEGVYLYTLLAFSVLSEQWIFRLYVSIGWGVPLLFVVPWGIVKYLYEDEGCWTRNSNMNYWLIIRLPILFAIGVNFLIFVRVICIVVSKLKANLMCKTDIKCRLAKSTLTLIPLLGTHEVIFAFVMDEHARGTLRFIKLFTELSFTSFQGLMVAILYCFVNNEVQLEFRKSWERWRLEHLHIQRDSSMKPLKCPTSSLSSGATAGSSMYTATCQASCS

Molecule: O=[N+]([O-])c1ccc(Cn2cc(Cn3c4ccccc4c4nc5ccccc5nc43)nn2)cc1 [PK2, 6-((1-(4-nitrobenzyl)-1H-1,2,3-triazol-4-yl)methyl)-6H-indolo[2,3-b]quinoxaline]
EC50 [1]: 0.0437 µM
Increase in insulin secretion [2]: 1.45 fold
Increase in CREB phosphorylation at Ser133 [3]: 1.7 fold
Tissue distribution: brain [4]: A small amount of PK2 was detectable
Tissue distribution: heart, lungs, and spleen [4]: no traces
Tissue distribution: liver, kidney, and pancreas [4]: distributed highly
Abnormal behavior or acute toxicity [5]: no abnormal behavior or acute toxicity was observed
Increment in PKA activity [6]: 1.6 fold
Recovery of serum insulin levels ([7]; PK2-treated groups, 25 mg/kg oral, end of study, vs STZ group): up to 6 fold
Enhancement of β-cell proliferation (Ki67) ([7]; PK2 groups, Ki67 in insulin-positive islet cells): 1.7 fold
Pancreas weight ([7]; PK2 groups, at termination of the study): protection in pancreas weight
Body weight ([7]; STZ mice, PK2 25 mg/kg oral, compared to STZ only): increased body weight
Reduction of number of TUNEL-positive cells in pancreatic islets ([7]; both PK2 groups compared to STZ group): 3 fold
Preservation of β-cell mass ([7]; pre-PK2 and post-PK2 groups compared to STZ, insulin immunohistochemistry): 4 fold
Islets area (H&E) ([7]; pre-PK2 and post-PK2 groups vs STZ group): significantly bigger islets area
Reduction of plasma glucose levels ([7]; pre-PK2 and post-PK2 groups, 25 mg/kg oral, compared to STZ only): 1.4 fold
solubility [8]: 10000 µg/mL (≈ 23 mM)
GLP1R internalization [9]: rapidly internalized GLP1R receptors
Plasma clearance (CL) ([10]; BALB/c mice, oral, single dose 25 mg/kg): 7.79 L/h
AUMC (0-t) [10, 13]: 13,601.58 ng h/ml
Area of last [10, 13]: 320.1451 ng·h/mL
Cl (Clearance) [10, 13]: 7.7875 L/h
K (Eliminatory rate constant) [10, 13]: 0.2003 h⁻¹
VD (Apparent volume of distribution) ([10]; BALB/c mice, oral, single dose 25 mg/kg, plasma, 25 mg/kg): 38.88 L and 38.882 L
AUC(0-t) [10, 14]: 3210 ng·h/mL
Cmax [10, 14]: 787 ng/mL
Tmax [10, 14]: 1 h
half-life ([10]; male, BALB/c, mouse, plasma, po, 25 mg/kg, t1/2 (Elimination half life), BALB/c mice, single dose 25 mg/kg): 4.8 h
TXNIP protein expression [11]: downregulates TXNIP
TXNIP promoter activity [12]: attenuates TXNIP promoter activity

GLP1R internalization [9]: rapidly internalized GLP1R receptors
Molecule: Cc1ccc(Cn2cc(Cn3c4ccccc4c4nc5ccccc5nc43)nn2)cc1 [PK3, 6-((1-(4-methylbenzyl)-1H-1,2,3-triazol-4-yl)methyl)-6H-indolo[2,3-b]quinoxaline]

GLP1R internalization [9]: rapidly internalized GLP1R receptors
Molecule: 6-((1-(4-methoxybenzyl)-1H-1,2,3-triazol-4-yl)methyl)-6H-indolo[2,3-b]quinoxaline [PK4]

Molecule: Exendin (9–39) [Ex-9, reference compound]
Effect of antagonist on PK2-mediated GLP1R internalization ([9]; Ex-9 300 nM for 15 min, then PK2 50 μM for 1 h, HepG2 cells): blocking PK2-mediated GLP1R internalization
